Source: ChEMBL document CHEMBL4428053, “Application of a Parallel Synthetic Strategy in the Discovery of Biaryl Acyl Sulfonamides as Efficient and Selective NaV1.7 Inhibitors” (J Med Chem, 2016)
In brackets after ≈: the same amount, converted by molar mass.

Columns and labels:
[1] = target: Sodium channel protein type 9 subunit alpha (Rattus norvegicus, UniProt O08562); assay: Inhibition of rat Nav1.7 expressed in HEK293T cells incubated for 3 to 5 mins at -125 mV holding potential by electrophysiology assay; assay type: cell-based
[2] = target: Sodium channel protein type 9 subunit alpha (Mus musculus, UniProt Q62205); assay: Inhibition of mouse Nav1.7 expressed in HEK293 cells incubated for 3 to 5 mins at -125 mV holding potential by electrophysiology assay; assay type: cell-based
[3] = AUC (infinity) in Harlan rat at 1 mg/kg, iv by LC-MS/MS analysis; assay type: ADME, organism-based; parameters: dose 1 mg/kg, route intravenous, time infinity; conditions: in vivo
Summary of the method: (§1)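 Male fed rats. The IV dose was given in 100% DMSO. The oral dose was given in 1% Tween 80, 2% HPMC, 97% water/NaOH (pH 8.5).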

[4] = AUC (infinity) in Harlan rat at 10 mg/kg, po by LC-MS/MS analysis; assay type: ADME, organism-based; parameters: dose 10 mg/kg, route oral, time infinity; conditions: in vivo; summary of the method: as §1
[5] = Half life in Harlan rat at 1 mg/kg, iv by LC-MS/MS analysis; assay type: ADME, organism-based; conditions: in vivo; summary of the method: as §1
[6] = Volume of distribution in Harlan rat at 1 mg/kg, iv by LC-MS/MS analysis; assay type: ADME, organism-based; conditions: in vivo; summary of the method: as §1
[7] = Plasma protein binding in Harlan rat at 1 mg/kg, iv by LC-MS/MS analysis; assay type: ADME, organism-based; conditions: read-out: PPB (converted)
[8] = Free plasma concentration in naive C57BL/6 mouse assessed as effect on basic locomotor movement at 30 mg/kg, po measured after 4 hrs for 60 mins by open field test; assay type: ADME, organism-based; conditions: in vivo
Summary of the method: (§2)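 Naive mice were dosed orally with vehicle or test article at 30, 100 or 300 mg/kg (n = 10 per group). Total basic movement in an open-field arena was recorded after dosing, and unbound plasma concentration was reported per dose.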

[9] = system: Mus musculus; assay: In vivo inhibition of Nav1.7 in C57BL/6 mouse assessed as reduction in histamine-induced scratching bouts at 300 mg/kg, po administered 4 hrs prior to histamine challenge measured for 15 mins; assay type: functional; conditions: C57BL/6, po
Summary of the method: (§3)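 Mice were dosed orally with vehicle, diphenhydramine (30 mg/kg, n = 8) or test article at 30 (n = 9), 100 (n = 10) or 300 (n = 10) mg/kg; vehicle n = 12. All groups received histamine intradermally. Total scratch bouts were counted, with unbound plasma concentration reported per dose. Statistics: one-way ANOVA with Dunnett's test versus vehicle.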

[10] = target: T1, Sodium channel protein type 9 subunit alpha (Homo sapiens, UniProt Q15858); assay: Inhibition of human Nav1.7 expressed in HEK293 cells assessed as reduction in peak inward current by manual whole cell patch clamp electrophysiology assay; assay type: cell-based
T1 sequence (Q15858 whole entry): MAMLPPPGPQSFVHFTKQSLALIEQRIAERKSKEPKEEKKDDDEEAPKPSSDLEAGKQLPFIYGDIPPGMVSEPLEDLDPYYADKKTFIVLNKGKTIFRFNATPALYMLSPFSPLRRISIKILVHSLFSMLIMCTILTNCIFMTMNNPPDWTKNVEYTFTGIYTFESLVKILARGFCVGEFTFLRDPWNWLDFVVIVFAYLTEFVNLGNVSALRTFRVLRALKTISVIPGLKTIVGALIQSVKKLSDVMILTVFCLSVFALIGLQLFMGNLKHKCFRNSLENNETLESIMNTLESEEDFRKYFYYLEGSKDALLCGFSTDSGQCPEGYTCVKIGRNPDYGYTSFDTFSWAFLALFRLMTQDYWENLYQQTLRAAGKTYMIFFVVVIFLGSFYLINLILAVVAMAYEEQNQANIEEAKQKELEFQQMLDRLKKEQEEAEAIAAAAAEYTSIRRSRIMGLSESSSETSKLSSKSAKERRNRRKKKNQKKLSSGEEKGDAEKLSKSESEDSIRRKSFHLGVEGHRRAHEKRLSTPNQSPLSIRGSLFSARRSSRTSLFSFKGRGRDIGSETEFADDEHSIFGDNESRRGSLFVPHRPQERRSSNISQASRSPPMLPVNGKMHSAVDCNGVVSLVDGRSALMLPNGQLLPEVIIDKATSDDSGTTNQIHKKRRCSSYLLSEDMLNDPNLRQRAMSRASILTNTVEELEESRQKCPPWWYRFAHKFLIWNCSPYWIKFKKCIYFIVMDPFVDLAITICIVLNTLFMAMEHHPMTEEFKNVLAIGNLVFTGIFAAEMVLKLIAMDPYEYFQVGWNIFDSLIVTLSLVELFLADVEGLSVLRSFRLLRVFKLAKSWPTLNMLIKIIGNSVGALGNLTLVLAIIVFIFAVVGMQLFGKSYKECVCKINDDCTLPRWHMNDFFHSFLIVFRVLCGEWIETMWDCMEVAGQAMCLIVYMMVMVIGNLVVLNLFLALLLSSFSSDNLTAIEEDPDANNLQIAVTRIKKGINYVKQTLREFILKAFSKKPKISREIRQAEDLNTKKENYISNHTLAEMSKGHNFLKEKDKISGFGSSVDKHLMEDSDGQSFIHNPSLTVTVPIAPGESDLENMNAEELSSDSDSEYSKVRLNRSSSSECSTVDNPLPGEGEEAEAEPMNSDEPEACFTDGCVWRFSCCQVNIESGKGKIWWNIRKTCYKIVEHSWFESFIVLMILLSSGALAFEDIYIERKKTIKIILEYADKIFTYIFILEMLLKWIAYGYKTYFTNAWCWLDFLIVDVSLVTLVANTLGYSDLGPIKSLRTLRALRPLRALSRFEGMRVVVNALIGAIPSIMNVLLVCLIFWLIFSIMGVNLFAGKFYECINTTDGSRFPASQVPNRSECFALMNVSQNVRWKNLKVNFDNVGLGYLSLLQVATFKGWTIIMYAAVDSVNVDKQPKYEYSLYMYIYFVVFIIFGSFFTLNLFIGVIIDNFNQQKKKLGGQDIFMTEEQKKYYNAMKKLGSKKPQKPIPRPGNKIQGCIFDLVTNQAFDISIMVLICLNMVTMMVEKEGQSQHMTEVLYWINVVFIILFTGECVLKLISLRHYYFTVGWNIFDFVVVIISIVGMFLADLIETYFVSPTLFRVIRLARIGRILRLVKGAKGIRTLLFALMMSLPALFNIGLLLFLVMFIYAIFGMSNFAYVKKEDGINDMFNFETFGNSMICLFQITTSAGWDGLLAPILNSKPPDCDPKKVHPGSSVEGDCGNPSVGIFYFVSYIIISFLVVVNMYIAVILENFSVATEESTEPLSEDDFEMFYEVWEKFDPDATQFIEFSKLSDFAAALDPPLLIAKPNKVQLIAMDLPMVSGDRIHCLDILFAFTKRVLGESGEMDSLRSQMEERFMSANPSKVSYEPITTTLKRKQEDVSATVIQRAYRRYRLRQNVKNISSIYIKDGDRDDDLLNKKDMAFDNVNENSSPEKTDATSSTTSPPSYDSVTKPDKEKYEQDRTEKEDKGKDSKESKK

[11] = target: Sodium channel protein type 2 subunit alpha (Homo sapiens, UniProt Q99250); assay: Inhibition of human Nav1.2 expressed in CHO cells assessed as reduction in peak inward current by manual whole cell patch clamp electrophysiology assay; assay type: cell-based
[12] = target: Sodium channel protein type 3 subunit alpha (Homo sapiens, UniProt Q9NY46); assay: Inhibition of human Nav1.3 expressed in CHO cells assessed as reduction in peak inward current by manual whole cell patch clamp electrophysiology assay; assay type: cell-based
[13] = target: Bile salt export pump (Homo sapiens, UniProt O95342); assay: Inhibition of human BSEP in plasma membrane vesicles after 10 mins in presence of [3H]-taurocholate by topcount based transport assay; assay type: cell membranes
Chain of Bile salt export pump (O95342 whole entry): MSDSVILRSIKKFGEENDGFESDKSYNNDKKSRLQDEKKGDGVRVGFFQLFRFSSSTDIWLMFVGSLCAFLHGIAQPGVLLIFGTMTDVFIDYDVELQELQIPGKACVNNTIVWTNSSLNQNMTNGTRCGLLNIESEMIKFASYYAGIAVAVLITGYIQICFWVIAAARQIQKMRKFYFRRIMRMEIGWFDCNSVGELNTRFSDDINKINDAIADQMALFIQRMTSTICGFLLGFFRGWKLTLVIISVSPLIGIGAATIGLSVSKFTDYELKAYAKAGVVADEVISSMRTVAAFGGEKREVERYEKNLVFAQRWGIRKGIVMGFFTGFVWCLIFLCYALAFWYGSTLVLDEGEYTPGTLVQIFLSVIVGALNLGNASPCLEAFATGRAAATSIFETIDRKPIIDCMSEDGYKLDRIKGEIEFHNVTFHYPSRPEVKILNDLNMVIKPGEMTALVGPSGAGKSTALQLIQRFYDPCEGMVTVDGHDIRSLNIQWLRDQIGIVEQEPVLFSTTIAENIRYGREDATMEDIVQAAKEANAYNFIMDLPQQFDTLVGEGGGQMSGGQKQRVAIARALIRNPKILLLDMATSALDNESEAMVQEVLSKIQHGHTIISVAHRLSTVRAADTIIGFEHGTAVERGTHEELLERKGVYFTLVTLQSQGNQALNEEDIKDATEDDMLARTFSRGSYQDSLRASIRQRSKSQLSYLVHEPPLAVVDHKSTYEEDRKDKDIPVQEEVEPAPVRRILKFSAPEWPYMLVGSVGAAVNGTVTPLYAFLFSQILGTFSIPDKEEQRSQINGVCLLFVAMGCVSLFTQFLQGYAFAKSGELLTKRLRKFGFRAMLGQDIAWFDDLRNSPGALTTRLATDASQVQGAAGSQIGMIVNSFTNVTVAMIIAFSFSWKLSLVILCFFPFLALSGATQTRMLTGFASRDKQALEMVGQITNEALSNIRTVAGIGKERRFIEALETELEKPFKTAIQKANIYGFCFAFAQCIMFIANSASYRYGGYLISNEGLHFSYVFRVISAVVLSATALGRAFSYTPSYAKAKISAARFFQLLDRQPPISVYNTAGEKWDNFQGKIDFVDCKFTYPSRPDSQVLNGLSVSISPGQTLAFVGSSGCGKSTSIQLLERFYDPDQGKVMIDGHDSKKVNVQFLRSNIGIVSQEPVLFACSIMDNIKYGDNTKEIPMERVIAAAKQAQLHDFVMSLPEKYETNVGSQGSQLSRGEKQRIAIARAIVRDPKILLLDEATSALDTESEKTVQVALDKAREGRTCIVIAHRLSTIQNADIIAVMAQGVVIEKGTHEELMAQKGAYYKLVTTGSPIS

[14] = target: T1, Sodium channel protein type 9 subunit alpha; assay: Inhibition of human Nav1.7 expressed in HEK293 cells assessed as tonic block at pulse 1 by ionworks quattro electrophysiology assay; assay type: cell-based
[15] = target: T1, Sodium channel protein type 9 subunit alpha; assay: Inhibition of human Nav1.7 expressed in HEK293 cells assessed as use-dependent block at pulse 26 by ionworks quattro electrophysiology assay; assay type: cell-based
[16] = target: T1, Sodium channel protein type 9 subunit alpha; assay: Displacement of [3H]-6,6-fused heteroaryl-sulfonamide derivative from human Nav1.7 expressed in HEK293 cell membranes preincubated for 30 mins followed by radioligand addition measured after 1 hr by scintillation counting analysis
[17] = target: T2, Nuclear receptor subfamily 1 group I member 2 (Homo sapiens, UniProt O75469); assay: Induction of human PXR at 10 uM; assay type: ADME
T2 sequence (O75469 whole entry): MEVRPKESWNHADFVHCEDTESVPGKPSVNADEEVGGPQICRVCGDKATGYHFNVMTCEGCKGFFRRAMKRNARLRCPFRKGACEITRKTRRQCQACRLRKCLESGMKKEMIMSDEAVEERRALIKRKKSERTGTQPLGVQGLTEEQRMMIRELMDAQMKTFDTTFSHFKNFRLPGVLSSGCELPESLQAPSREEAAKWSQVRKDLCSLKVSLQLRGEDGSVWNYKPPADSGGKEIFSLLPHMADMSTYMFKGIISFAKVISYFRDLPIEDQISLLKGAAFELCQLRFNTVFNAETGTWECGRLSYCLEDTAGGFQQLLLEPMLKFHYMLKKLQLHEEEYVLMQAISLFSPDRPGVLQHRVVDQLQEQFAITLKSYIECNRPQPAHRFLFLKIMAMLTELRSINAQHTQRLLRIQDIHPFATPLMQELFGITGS

[18] = Unbound plasma concentration in C57BL/6 mouse model of histamine-induced scratching at 100 mg/kg, po administered 4 hrs prior to histamine challenge; assay type: ADME, organism-based; conditions: in vivo; summary of the method: as §3
[19] = Apparent passive permeability in MDCK cells at 5 uM after 120 mins by LC/MS/MS analysis; assay type: ADME, cell-based, Canis lupus familiaris; conditions: dog
[20] = Protein binding in mouse plasma at 5 uM after 45 mins by LC-MS/MS analysis; assay type: ADME, cell-free; conditions: read-out: PPB (converted)
[21] = Free plasma concentration in naive C57BL/6 mouse assessed as effect on basic locomotor movement at 300 mg/kg, po measured after 4 hrs for 60 mins by open field test; assay type: ADME, organism-based; conditions: in vivo; summary of the method: as §2
[22] = target: T3, Cytochrome P450 3A4 (Homo sapiens, UniProt P08684)
T3 sequence (P08684 whole entry): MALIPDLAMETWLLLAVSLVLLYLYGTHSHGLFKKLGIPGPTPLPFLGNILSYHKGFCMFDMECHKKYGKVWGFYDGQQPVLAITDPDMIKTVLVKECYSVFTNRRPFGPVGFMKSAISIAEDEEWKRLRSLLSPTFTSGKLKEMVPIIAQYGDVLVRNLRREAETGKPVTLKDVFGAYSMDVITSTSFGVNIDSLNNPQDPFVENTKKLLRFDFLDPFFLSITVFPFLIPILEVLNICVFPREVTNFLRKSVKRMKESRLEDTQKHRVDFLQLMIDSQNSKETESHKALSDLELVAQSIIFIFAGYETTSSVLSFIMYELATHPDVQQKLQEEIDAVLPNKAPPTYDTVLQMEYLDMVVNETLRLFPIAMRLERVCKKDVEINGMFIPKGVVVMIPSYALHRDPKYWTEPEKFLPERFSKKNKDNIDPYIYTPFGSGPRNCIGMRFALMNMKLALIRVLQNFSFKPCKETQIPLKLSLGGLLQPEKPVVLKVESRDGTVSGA

[23] = target: T4, Cytochrome P450 2D6 (Homo sapiens, UniProt P10635)
T4 sequence (P10635 whole entry): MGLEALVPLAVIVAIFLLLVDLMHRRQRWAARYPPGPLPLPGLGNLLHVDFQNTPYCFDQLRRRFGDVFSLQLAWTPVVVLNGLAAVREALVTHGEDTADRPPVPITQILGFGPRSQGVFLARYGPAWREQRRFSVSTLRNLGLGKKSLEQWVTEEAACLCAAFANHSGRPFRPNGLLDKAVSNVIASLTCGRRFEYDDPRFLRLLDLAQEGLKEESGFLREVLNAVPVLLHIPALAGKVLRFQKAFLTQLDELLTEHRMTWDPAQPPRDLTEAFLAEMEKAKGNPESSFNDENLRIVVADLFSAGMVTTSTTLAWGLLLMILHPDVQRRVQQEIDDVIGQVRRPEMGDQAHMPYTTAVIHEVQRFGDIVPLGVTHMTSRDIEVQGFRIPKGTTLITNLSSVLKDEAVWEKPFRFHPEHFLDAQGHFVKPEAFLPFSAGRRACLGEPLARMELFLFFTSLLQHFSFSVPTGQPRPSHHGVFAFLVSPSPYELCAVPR

[24] = target: T3, Cytochrome P450 3A4; remark: listed apart in the source
[25] = target: T4, Cytochrome P450 2D6; remark: listed apart in the source
[26] = target: Cytochrome P450 2C9 (Homo sapiens, UniProt P11712)
Chain of Cytochrome P450 2C9 (P11712 whole entry): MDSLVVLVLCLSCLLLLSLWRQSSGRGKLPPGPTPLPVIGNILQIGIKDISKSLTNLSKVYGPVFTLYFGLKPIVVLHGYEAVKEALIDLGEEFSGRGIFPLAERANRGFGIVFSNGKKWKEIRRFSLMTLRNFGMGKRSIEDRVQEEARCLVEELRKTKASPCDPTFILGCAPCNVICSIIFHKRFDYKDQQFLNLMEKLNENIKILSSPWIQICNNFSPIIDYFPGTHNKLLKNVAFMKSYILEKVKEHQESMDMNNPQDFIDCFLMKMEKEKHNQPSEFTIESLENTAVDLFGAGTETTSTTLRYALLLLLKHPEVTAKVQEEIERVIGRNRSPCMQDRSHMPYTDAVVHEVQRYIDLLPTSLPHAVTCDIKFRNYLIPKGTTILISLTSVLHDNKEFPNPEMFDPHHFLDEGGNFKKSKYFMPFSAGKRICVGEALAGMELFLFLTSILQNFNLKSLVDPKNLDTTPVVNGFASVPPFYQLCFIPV

[27] = in vitro; conditions: human, liver microsomes
[28] = in vitro; conditions: rat, liver microsomes
[29] = physchem; conditions: PBS, pH 7.4
[30] = physchem; conditions: fasted state simulated intestinal fluid, pH 6.8
[31] = Toxicity in C57BL/6 mouse assessed as reduction in locomotor activity at 30 mg/kg, po for 4 hrs by open field test; conditions: in vivo
[32] = Toxicity in C57BL/6 mouse assessed as reduction in locomotor activity at 100 mg/kg, po for 4 hrs by open field test; conditions: in vivo

Q: Which IC50 [1] does the source give for `COc1cc(C(=O)NS(C)(=O)=O)c(F)cc1-c1cnc(Oc2cc(F)ccc2F)c(Cl)c1` here?
A: 3.69 µM

Q: And the IC50 [2]?
A: 0.115 µM

Q: What about the AUC(0-inf) [3] of the same molecule?
A: 5.4 µM·h

Q: What about the AUC(0-inf) [4] of the same molecule?
A: 377 µM·h

Q: What about the half-life [5] of the same molecule?
A: 1.84 h

Q: And the Vd [6]?
A: 0.93 L/kg

Q: What about the fraction unbound [7] of the same molecule?
A: 0.004

Q: What about the “Cp(f)” value [8] of the same molecule?
A: 640 nM

Q: And the inhibition in vivo at 300 mg/kg [9]?
A: 75%

Q: And the IC50 [10]?
A: 0.051 µM

Q: And the IC50 [11]?
A: 9.8 µM

Q: What about the IC50 [12] of the same molecule?
A: 12.5 µM

Q: What about the IC50 [13] of the same molecule?
A: 13.3 µM

Q: What about the IC50 [14] of the same molecule?
A: 0.044 µM

Q: And the IC50 [15]?
A: 0.042 µM

Q: And the IC50 [16]?
A: 0.017 µM

Q: And the Activity [17]?
A: 3%

Q: What about the “Cp(f)” value [18] of the same molecule?
A: 1270 nM

Q: And the Papp at 2 h, 5 µM [19]?
A: 22.4 ×10⁻⁶ cm/s

Q: What about the fraction unbound at 0.75 h, 5 µM [20] of the same molecule?
A: 0.014

Q: And the “Cp(f)” value [21]?
A: 3720 nM

Q: What about the IC50 [22] of the same molecule?
A: > 50 µM

Q: And the IC50 [23]?
A: > 50 µM

Q: What about the IC50 [24] of the same molecule?
A: > 50 µM

Q: And the IC50 [25]?
A: > 50 µM

Q: And the IC50 [26]?
A: 49.6 µM

Q: What about the microsomal CLint at 1 µM [27] of the same molecule?
A: 27 µL/min/mg

Q: What about the microsomal CLint at 1 µM [28] of the same molecule?
A: < 14 µL/min/mg

Q: What about the solubility thermodynamic at 24 h [29] of the same molecule?
A: 398 µM (≈ 194 µg/mL)

Q: And the solubility thermodynamic at 24 h [30]?
A: 500 µM (≈ 243 µg/mL)

Q: What about the Activity [31] of the same molecule?
A: Non-Toxic

Q: And the Activity [32]?
A: Non-Toxic
